# A1 apoptosis 2: A1 inhibitors via caspase activation, primary screen, cell-based, luminescence, HTS, two replicates | 24,000 tested, under 10 active | caspase activation, % (no concentration beside the values) | MEF A1-2A-BIM cells, caspase-Glo luminescence, 3 h; percent of clofoctol response, DMSO zero; in the data active = caspase activation above about 5.9%
#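 Material: mouse embryonic fibroblasts co-expressing A1 and BIM (A1-2A-BIM), primed for A1 dependence / Quantity: 2500 cells/well / Buffer or medium: RPMI-1640 growth medium with 10% FBS / Doses: 50 nL compound per well, pinned / Schedule: 3 h compound exposure at 37 °C / Signal: Caspase-Glo luminescence (DEVD substrate) / Measure: Caspase-3/7 activation, seen as rise in luminescence signal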
# INS-1E ATP HTS: protection of INS-1E cells from cytokine death, primary screen, ATP luminescence, single point | INS-1E cytokine-induced death, 48 h; normalised: neutral wells 0, positive control 100 | protection from cytokine-induced ATP loss, % at 10 µM | 0.1% of 20,000 active;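 active = mean replicate protection from cytokine-induced ATP loss at least 50% and at least 75% of replicates each reaching 50%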
#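 Assay system: INS-1E rat cells / Quantity: 8000 cells per well / Medium: RPMI without phenol red, 5% FBS / Probe or stimulus: three-cytokine cocktail (IFN-γ, TNF-α, IL-1β) / Dosing: one compound concentration, pin transfer / Timing: 48 h co-treatment, 10 min post-lysis read / Technique: CellTiter-Glo luminescence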
# T cruzi HTS: inhibitors of intracellular Trypanosoma cruzi, primary screen, cell-based, plate reader, single point, set 2; intracellular Trypanosoma cruzi in host cells; activity score (inhibition), % at 5.01 µM; 4.9% of 22,000 active; AID 651903, 2012; in the data active = activity score above about 55%;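 also: parasites and compound incubated about four days before reading; 0% = median of neutral control wells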
# * marks the source's active call; other numbers are inactive results; ? = inconclusive; / = not tested or not shown. This is one part of a sample in which hits are shown more often than they occur.
SMILES,A1 apoptosis 2,INS-1E ATP HTS,T cruzi HTS
C[C@@H]1CCCCO[C@H](CN(C)Cc2ccc(Cl)c(Cl)c2)[C@@H](C)CN([C@@H](C)CO)C(=O)c2cc(NC(=O)c3ccccc3)ccc2O1,0,/,/
C[C@@H]1CN([C@H](C)CO)C(=O)c2cccc(NC(=O)Nc3ccc(C(F)(F)F)cc3)c2O[C@H]1CN(C)S(=O)(=O)c1ccccc1,1,-2,5
Cc1ccc(S(=O)(=O)N(C)C[C@@H]2Oc3c(NC(=O)Nc4ccc(C(F)(F)F)cc4)cccc3C(=O)N([C@H](C)CO)C[C@@H]2C)cc1,-1,-69,85*
C[C@H]1CN([C@@H](C)CO)C(=O)Cc2cc(NC(=O)Nc3ccc(F)cc3)ccc2O[C@@H]1CN(C)Cc1ccc(Cl)c(Cl)c1,/,-46,?
C[C@@H]1CN([C@H](C)CO)C(=O)c2cc(NC(=O)Nc3ccccc3)ccc2O[C@@H](C)CCCCO[C@H]1CN(C)C(=O)NC1CCCCC1,0,/,/
C[C@@H]1CCCCO[C@H](CN(C)Cc2ccccc2)[C@H](C)CN([C@@H](C)CO)C(=O)c2cc(NC(=O)Nc3ccc(C(F)(F)F)cc3)ccc2O1,-1,/,/
CN(C)CCCOc1ccc(/C=N/NC(=O)c2ccccn2)cc1,-5,5,21
C[C@@H]1CN([C@H](C)CO)C(=O)c2cc(NC(=O)Cn3cnnn3)ccc2O[C@H]1CN(C)Cc1ccc(C(=O)Nc2ccccc2N)cc1,-2,-12,29
C[C@H]1CN([C@@H](C)CO)C(=O)c2cccc(NC(=O)CCCCCC(=O)Nc3ccccc3N)c2O[C@@H]1CN(C)CC1CC1,2,19,77*
C[C@@H]1CCCCO[C@@H](CN(C)Cc2ccccc2)[C@@H](C)CN([C@H](C)CO)C(=O)c2cc(NC(=O)Nc3cccc4ccccc34)ccc2O1,0,1,57*
C[C@H](CO)N1C[C@H](C)[C@H](CN(C)Cc2ccc(Oc3ccccc3)cc2)Oc2c(NC(=O)c3cnccn3)cccc2C1=O,-1,-29,69*
C[C@@H]1CCCCO[C@@H](CN(C)Cc2ccc(C(F)(F)F)cc2)[C@@H](C)CN([C@H](C)CO)C(=O)c2cc(NS(=O)(=O)c3cccs3)ccc2O1,/,-74,64*
Cc1ccc(S(=O)(=O)Nc2ccc3c(c2)CC(=O)N([C@H](C)CO)C[C@H](C)[C@@H](CN(C)Cc2ccc(C(=O)Nc4ccccc4N)cc2)O3)cc1,-1,/,/
Cc1ccc(S(=O)(=O)Nc2ccc3c(c2)C(=O)N([C@H](C)CO)C[C@H](C)[C@H](CN(C)C(=O)Nc2ccc(C(F)(F)F)cc2)O3)cc1,1,/,-2
COC(=O)CCCCCCC(=O)N/N=C/c1cccc(B(O)O)c1,0,-1,-13
O=C(CCCCCCC(=O)Nc1ccccc1O)N/N=C/c1cccc(Oc2ccccc2)c1,/,11,13
C[C@@H]1CN([C@H](C)CO)C(=O)Cc2cc(NS(=O)(=O)c3ccc(Cl)cc3)ccc2O[C@H]1CN(C)CC1CCCCC1,0,-20,65*
C[C@@H]1CN([C@H](C)CO)C(=O)Cc2cc(NC(=O)Nc3ccc4c(c3)OCO4)ccc2O[C@@H]1CN(C)Cc1ccc2c(c1)OCO2,0,-14,22
O=C(N/N=C/c1ccc(OCCO)cc1)c1ccccn1,-10,-12,-5
CCN(CC)c1ccc(/C=N/NC(=O)c2ccccc2O)c(O)c1,-9,/,/
COc1ccc(S(=O)(=O)Nc2ccc3c(c2)CC(=O)N([C@@H](C)CO)C[C@@H](C)[C@@H](CN(C)Cc2ccc(C(F)(F)F)cc2)O3)cc1,-1,-26,80*
C[C@H]1CN([C@@H](C)CO)C(=O)Cc2cc(NC(=O)Nc3cccc4ccccc34)ccc2O[C@H]1CN(C)Cc1ccc(Cl)c(Cl)c1,/,-11,35
C[C@@H]1CN([C@H](C)CO)C(=O)Cc2cc(NC(=O)Nc3ccc(C(F)(F)F)cc3)ccc2O[C@@H]1CN(C)Cc1ccc2c(c1)OCO2,0,-59,62*
C[C@@H]1CN([C@@H](C)CO)C(=O)Cc2cc(NS(=O)(=O)c3ccccc3)ccc2O[C@@H]1CN(C)Cc1ccc(Oc2ccccc2)cc1,0,-20,45
Cc1ccc(S(=O)(=O)Nc2ccc3c(c2)CC(=O)N([C@H](C)CO)C[C@@H](C)[C@H](CN(C)Cc2ccccc2)O3)cc1,/,0,67*
